In ChEMBL document CHEMBL2331117 (J Med Chem, 2013):

Key:
Mus musculus [1] = assay: Inhibition of mTORC2-mediated phosphorylation of AKT at serine 473 in human PC3 cells xenografted into athymic nude mouse at 100 mg/kg, po after 1 hr by Western blotting analysis relative to control; assay type: functional; details: PC-3, 1 h
Summary of the method: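 PC-3 cells (3 × 10^6, in ice-cold HBSS) were implanted subcutaneously in the hindflank of 5–8 week old male nude mice. At 200–500 mg tumour size, mice received a single oral dose. Tumours were collected at set times after dosing, homogenised and pooled per group (n=5). pAKT S473 was measured by Western blot and normalised to α-tubulin.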

Mus musculus [2] = assay: In vivo inhibition of mTORC2-mediated phosphorylation of AKT at […] in human PC3 cells xenografted into athymic nude mouse at 100 mg/kg, po after 1 hr by Western blotting analysis relative to control; assay type: functional; details: PC-3, 1 h
Summary of the method: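 Human PC-3 cells were implanted subcutaneously into the hindflank of male nude mice aged 5−8 weeks, at 3 × 10^6 cells (passages 10−14, >95% viability) in ice-cold HBSS. At a tumor size of 200−500 mg, mice got one oral 100 mg/kg dose. Tumors were taken at 1, 4, 8, 16, 24 and 32 h. Lysates (n = 5 per group) were pooled, and phospho-AKT (T308) was read by Western blot, normalized to α-tubulin.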

[3] = target: Phosphatidylinositol 4,5-bisphosphate 3-kinase catalytic subunit delta isoform (Homo sapiens, UniProt O00329); assay: Inhibition of PI3Kdelta (unknown origin)
[4] = Plasma protein binding in dog at 5 uM; assay type: ADME, cell-free, Canis lupus familiaris; details: read-out: PPB (converted)
[5] = Plasma concentration in athymic mouse plasma xenografted with human MCF7 cells at 100 mg/kg, po after 4 hrs; assay type: ADME, organism-based; design: dose 100 mg/kg, route oral
Summary of the method: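 MCF-7 cells (5 × 10^6 in 50% cold HBSS/50% growth-factor-reduced Matrigel) implanted subcutaneously in the hindflank of 5−8-week-old female nude mice. When tumors reached 40−150 mg, mice received a single oral dose. Plasma exposure was measured after dosing, and scheduled takedown was at 4 h.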

[6] = AUC (0 to infinity) in cynomolgus monkey at 3 mg/kg, iv; assay type: ADME, organism-based, Macaca fascicularis; design: time infinity, dose 3 mg/kg, route intravenous; details: plasma
Summary of the method: (§1)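 Single-dose PK: female athymic nude mice (10 mg/kg), female CD rats and male beagle dogs (3 mg/kg), male cynomolgus monkeys (3 mg/kg), given iv and by oral gavage. Solution in EPW (5% ethanol/45% PEG400/water), with 1:2 HCl (m/m) for mouse, rat and dog and 1:1.5 HCl (m/m) for monkey. Plasma levels followed over 24 h.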

[7] = Metabolic stability in dog liver microsomes after 30 mins; assay type: ADME, Canis lupus familiaris, Microsome; details: read-out: Stability
[8] = Tmax in Beagle dog at 3 mg/kg, po; assay type: ADME, organism-based, Canis lupus familiaris; design: dose 3 mg/kg, route oral; details: in vivo
Mus musculus [9] = assay: Toxicity in athymic nude mouse assessed as body weight loss at 100 mg/kg, po relative to control; assay type: organism-based; design: dose 100 mg/kg, route oral; details: in vivo
[10] = target: Phosphatidylinositol 3-kinase catalytic subunit type 3 (Homo sapiens, UniProt Q8NEB9); assay: Inhibition of VPS34 (unknown origin)
[11] = Plasma concentration in mouse at 100 mg/kg, po after 1 hr; assay type: ADME, organism-based; design: dose 100 mg/kg, route oral
Mus musculus [12] = assay: In vivo inhibition of mTORC2-mediated phosphorylation of AKT at serine 473 in human PC3 cells xenografted into athymic nude mouse at 100 mg/kg, po after 24 hrs by Western blotting analysis relative to control; assay type: functional; details: PC-3, 24 h
Summary of the method: (§2)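 PC-3 cells grown in DMEM with 20% FBS were implanted subcutaneously at 3 × 10^6 cells in ice-cold HBSS into the hindflank of 5−8 week old male nude mice. At tumor size 200−500 mg, mice received a single oral dose of 100 mg/kg. Plasma and tumors were collected at 1, 4, 8, 16, 24 and 32 h. Tumor lysates from each group (n = 5) were pooled. Phospho-proteins were quantified by Western blot and normalized to α-tubulin.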

[13] = Plasma protein binding in human at 5 uM; assay type: ADME, cell-free; details: read-out: PPB (converted)
Mus musculus [14] = assay: In vivo inhibition of mTORC2-mediated phosphorylation of AKT at […] in human MCF7 cells xenografted into athymic nude mouse at 100 mg/kg, po after 8 hrs by Western blotting analysis relative to control; assay type: functional; details: MCF7, 8 h
Summary of the method: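 Human MCF-7 cells were implanted subcutaneously into the hindflank of female nude mice aged 5−8 weeks, at 5 × 10^6 cells in 50% cold HBSS/50% growth-factor-reduced matrigel. At a tumor size of 40−150 mg, mice got one oral dose. Tumor lysates were pooled per group. Phospho-AKT (T308) was read by Western blot and normalized to α-tubulin.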

[15] = Metabolic stability in rat liver microsomes after 30 mins; assay type: ADME, Microsome; details: read-out: Stability
[16] = AUC (0 to infinity) in cynomolgus monkey at 3 mg/kg, po; assay type: ADME, organism-based, Macaca fascicularis; design: dose 3 mg/kg, route oral, time infinity; details: plasma; summary of the method: as §1
[17] = target: RAC-alpha serine/threonine-protein kinase (Homo sapiens, UniProt P31749); assay: Inhibition of AKT1 (unknown origin)
[18] = Plasma concentration in athymic mouse plasma xenografted with human PC3 cells at 100 mg/kg, po after 4 hrs; assay type: ADME, organism-based, PC-3; design: dose 100 mg/kg, route oral
Mus musculus [19] = assay: In vivo inhibition of mTORC1-mediated phosphorylation of p70S6K at […] in human PC3 cells xenografted into athymic nude mouse at 100 mg/kg, po after 16 hrs by Western blotting analysis relative to control; assay type: functional; details: PC-3, 16 h; summary of the method: as §2
Cytochrome P450 3A4 = Cytochrome P450 3A4 (Homo sapiens, UniProt P08684); assay: Induction of CYP3A4 (unknown origin); assay type: ADME
[20] = target: Cell division cycle 7-related protein kinase (Homo sapiens, UniProt O00311); assay: Inhibition of CDC7 (unknown origin)
[21] = Clearance in Beagle dog at 3 mg/kg, iv; assay type: ADME, organism-based, Canis lupus familiaris; design: dose 3 mg/kg, route intravenous; details: in vivo; summary of the method: as §1
[22] = Drug uptake in tumor of athymic mouse xenografted with human PC3 cells at 100 mg/kg, po after 8 hrs; assay type: ADME, organism-based, Neoplasm, PC-3; design: dose 100 mg/kg, route oral; details: read-out: Drug uptake
Summary of the method: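 PC-3 cells (3 × 10⁶, passages 10–14, in ice-cold HBSS) were implanted sc in 5–8 week old male nude mice. Tumors of 200–500 mg received a single oral 100 mg/kg dose. Plasma and tumor were collected at 1, 4, 8, 16, 24 and 32 h and homogenized in buffer. Lysates were pooled per group (n = 5), and phospho-proteins were measured by Western blot normalized to α-tubulin.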

[23] = Drug uptake in tumor of athymic mouse xenografted with human MCF7 cells at 100 mg/kg, po after 16hrs; assay type: ADME, organism-based, Neoplasm; design: dose 100 mg/kg, route oral; details: read-out: Drug uptake
MCF7 = assay: Antitumor activity against human MCF7 cells xenografted in athymic nude mouse at 50 mg/kg, po qd for 14 days relative to control; assay type: functional
Summary of the method: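 Female athymic nude (NCr) mice, 5–8 weeks old, bearing subcutaneous MCF-7 tumors staged at 100–200 mg. Compound given orally qd for 14 days at 50 or 100 mg/kg as a solution/fine suspension in water with a 1:1 molar ratio of 1 N HCl. Caliper tumor mass = length × width²/2, measured twice weekly; body mass recorded daily.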

[24] = Oral bioavailability in athymic nude mouse at 10 mg/kg; assay type: ADME, organism-based; details: in vivo
Summary of the method: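 For single-dose PK, compound was given intravenously and by oral gavage as a solution in EPW (5% ethanol/45% PEG400/water + 1:2 HCl m/m). Doses were 10 mg/kg in female athymic nude mice and 3 mg/kg in female CD rats and male beagle dogs.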

[25] = Plasma concentration in athymic mouse plasma xenografted with human PC3 cells at 100 mg/kg, po after 8 hrs; assay type: ADME, organism-based, PC-3; design: dose 100 mg/kg, route oral

Chain of Cell division cycle 7-related protein kinase (O00311 whole entry): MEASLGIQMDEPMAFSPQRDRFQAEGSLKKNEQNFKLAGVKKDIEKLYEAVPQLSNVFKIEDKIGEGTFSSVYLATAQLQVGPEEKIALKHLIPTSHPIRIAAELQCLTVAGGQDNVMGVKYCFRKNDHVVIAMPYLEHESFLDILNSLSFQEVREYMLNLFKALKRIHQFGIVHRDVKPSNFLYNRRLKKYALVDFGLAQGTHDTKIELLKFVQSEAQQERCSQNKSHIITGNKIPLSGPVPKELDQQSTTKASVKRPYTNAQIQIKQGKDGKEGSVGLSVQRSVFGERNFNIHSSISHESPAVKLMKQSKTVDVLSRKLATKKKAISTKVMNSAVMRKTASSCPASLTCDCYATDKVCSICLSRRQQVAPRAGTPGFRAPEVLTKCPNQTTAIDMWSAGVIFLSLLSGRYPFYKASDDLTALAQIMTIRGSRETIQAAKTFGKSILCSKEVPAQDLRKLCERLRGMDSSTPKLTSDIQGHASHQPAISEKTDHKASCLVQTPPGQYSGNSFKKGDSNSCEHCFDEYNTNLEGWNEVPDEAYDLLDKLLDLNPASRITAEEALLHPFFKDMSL
Chain of Cytochrome P450 3A4 (P08684 whole entry): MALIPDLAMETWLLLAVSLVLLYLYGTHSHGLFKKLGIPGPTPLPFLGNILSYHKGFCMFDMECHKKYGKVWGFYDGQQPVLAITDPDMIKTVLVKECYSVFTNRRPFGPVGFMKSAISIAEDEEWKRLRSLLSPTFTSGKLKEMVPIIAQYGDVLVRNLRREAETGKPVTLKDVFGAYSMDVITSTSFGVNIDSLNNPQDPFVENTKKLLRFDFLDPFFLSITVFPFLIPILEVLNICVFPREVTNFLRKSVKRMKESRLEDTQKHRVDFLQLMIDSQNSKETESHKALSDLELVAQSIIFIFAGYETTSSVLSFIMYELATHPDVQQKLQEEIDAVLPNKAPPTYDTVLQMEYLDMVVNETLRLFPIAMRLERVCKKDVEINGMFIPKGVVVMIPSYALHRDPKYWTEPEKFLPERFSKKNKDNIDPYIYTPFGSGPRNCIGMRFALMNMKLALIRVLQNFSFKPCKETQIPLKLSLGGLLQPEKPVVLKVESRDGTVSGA
Chain of RAC-alpha serine/threonine-protein kinase (P31749 whole entry): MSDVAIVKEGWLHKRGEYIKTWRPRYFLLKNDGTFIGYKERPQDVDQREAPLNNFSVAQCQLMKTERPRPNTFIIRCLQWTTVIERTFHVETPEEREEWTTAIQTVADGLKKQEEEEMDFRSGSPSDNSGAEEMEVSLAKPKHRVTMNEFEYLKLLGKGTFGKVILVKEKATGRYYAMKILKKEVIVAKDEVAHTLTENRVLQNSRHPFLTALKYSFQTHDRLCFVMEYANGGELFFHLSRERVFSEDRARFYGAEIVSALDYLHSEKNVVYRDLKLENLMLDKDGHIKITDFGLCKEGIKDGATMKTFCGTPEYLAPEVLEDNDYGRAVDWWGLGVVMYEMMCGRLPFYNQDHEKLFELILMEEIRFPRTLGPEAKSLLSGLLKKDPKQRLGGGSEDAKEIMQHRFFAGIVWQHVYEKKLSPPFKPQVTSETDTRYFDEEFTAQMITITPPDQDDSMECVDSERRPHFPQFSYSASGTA
Chain of Phosphatidylinositol 3-kinase catalytic subunit type 3 (Q8NEB9 whole entry): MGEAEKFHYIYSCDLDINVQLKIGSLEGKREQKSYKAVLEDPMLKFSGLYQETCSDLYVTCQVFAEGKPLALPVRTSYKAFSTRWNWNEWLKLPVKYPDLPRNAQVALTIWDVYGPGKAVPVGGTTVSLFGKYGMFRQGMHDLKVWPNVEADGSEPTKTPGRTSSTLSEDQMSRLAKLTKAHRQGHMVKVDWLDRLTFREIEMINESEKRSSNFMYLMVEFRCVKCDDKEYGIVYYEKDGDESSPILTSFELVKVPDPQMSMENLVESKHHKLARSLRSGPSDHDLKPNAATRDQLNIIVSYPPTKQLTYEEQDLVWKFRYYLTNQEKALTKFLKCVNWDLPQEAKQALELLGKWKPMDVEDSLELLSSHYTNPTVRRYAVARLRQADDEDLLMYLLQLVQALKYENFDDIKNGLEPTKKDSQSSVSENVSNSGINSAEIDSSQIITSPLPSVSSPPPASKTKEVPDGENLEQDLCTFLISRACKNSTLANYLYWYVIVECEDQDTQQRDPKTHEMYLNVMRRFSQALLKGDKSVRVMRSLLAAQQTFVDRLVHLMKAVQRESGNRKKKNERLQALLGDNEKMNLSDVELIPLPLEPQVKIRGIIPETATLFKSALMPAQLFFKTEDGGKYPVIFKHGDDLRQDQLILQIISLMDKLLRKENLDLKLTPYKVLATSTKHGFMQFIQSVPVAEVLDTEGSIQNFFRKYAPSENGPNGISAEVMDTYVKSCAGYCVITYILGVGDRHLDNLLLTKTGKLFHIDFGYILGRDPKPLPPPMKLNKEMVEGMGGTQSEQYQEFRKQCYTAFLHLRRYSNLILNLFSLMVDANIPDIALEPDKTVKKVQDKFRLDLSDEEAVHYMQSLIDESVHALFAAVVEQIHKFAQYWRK
Chain of Phosphatidylinositol 4,5-bisphosphate 3-kinase catalytic subunit delta isoform (O00329 whole entry, canonical isoform): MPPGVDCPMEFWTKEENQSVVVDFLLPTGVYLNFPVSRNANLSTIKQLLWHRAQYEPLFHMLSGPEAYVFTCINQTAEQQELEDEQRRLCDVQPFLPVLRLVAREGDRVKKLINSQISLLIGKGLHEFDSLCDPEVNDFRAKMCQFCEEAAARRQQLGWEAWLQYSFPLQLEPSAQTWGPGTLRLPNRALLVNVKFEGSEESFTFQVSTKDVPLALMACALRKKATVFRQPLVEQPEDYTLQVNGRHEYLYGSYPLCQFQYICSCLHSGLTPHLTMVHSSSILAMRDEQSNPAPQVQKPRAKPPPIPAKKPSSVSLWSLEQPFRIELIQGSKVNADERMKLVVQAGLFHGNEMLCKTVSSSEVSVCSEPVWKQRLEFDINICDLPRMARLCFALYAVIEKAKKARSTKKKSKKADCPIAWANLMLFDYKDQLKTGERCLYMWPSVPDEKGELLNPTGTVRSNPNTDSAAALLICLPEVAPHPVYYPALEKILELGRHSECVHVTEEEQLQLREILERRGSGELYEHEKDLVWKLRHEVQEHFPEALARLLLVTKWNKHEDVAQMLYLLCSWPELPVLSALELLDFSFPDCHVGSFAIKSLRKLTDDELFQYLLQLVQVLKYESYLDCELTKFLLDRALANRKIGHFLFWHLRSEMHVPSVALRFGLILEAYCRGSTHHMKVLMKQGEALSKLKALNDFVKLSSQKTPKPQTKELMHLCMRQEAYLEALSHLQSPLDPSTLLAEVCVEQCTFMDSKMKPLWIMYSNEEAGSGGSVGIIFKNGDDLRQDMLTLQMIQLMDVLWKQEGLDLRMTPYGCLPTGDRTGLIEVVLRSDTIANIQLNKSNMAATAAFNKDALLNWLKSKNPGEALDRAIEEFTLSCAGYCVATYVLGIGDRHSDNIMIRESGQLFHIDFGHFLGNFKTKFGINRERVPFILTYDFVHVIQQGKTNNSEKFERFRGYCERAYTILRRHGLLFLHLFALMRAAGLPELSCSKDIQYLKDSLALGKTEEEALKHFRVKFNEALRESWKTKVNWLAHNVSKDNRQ

Cc1c(C(=O)N2CCOc3ccc(-c4ccc(N)nc4)cc3C2)ccc(S(C)(=O)=O)c1F
inhibition in vivo at 100 mg/kg (Mus musculus [1]): 88%
inhibition in vivo at 100 mg/kg (Mus musculus [2]): -24%
IC50 [3]: > 5 µM
fraction unbound at 5 µM [4]: 0.11
concentration at 4 h [5]: 30.1 µM
AUC(0-inf) [6]: 1.31 µM·h
remaining at 0.5 h [7]: 82%
Tmax [8]: 1 h
Activity (Mus musculus [9]): 2.8%
IC50 [10]: > 3.5 µM
concentration at 1 h [11]: 22 µM
inhibition in vivo at 100 mg/kg (Mus musculus [12]): 5%
fraction unbound at 5 µM [13]: 0.14
inhibition in vivo at 100 mg/kg (Mus musculus [14]): -2%
remaining at 0.5 h [15]: 78%
AUC(0-inf) [16]: 0.7 µM·h
IC50 [17]: > 3.5 µM
concentration at 4 h [18]: 21.3 µM
inhibition in vivo at 100 mg/kg (Mus musculus [19]): 66%
Activity (Cytochrome P450 3A4): 50 µM
IC50 [20]: > 3.5 µM
clearance [21]: 9.97 mL/min/kg
concentration at 8 h [22]: 25.5 µM
concentration at 16 h [23]: 2.74 µM
Activity (MCF7): 22%
bioavailability [24]: 31.4%
concentration at 8 h [25]: 26.7 µM
